Among the data in ChEMBL document CHEMBL4513216, “Probing the Open Global Health Chemical Diversity Library for Multistage-Active Starting Points for Next-Generation Antimalarials” (ACS Infect Dis, 2020) are cytotoxicity values, retold here.

The nature of the data set: Toxicity liver stage against HepG2, at 10uM. It is filed as cell-based. The arrangement: test concentration 10 uM, cell line HepG2-A16-CD81EGFP. The conditions noted are these: human, HepG2-A16-CD81EGFP cells; read-out: INHIBITION
The procedure, abridged:
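Uninfected HepG2-A16-CD81EGFP cells, 3 × 10^3 per well, 1536-well, plated on prespotted compound at 10 μM final, parasite-free screening media added to match infected plates; puromycin 10 μM positive, DMSO 0.5% negative; run in parallel with 48 h PbLuc assay at 37 °C, 5% CO2; viability by CellTiter-Glo luminescence, normalized to controls.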
Take `COCC(=O)Nc1cnc(N2CCOCC2)nc1`: the cytotoxicity at 10 µM was -10.7%. With `OC1CCN(C2CCN(c3ccc(Cn4ccnc4)cn3)CC2)CC1`, the cytotoxicity at 10 µM was -2.05%.

Turning to `CCS(=O)(=O)c1ncc(CN2CCN(C)CC2)n1CCc1ccccc1`, the cytotoxicity at 10 µM amounted to 2.44%. `CCC(CC)c1cc(C(=O)N2CCN(CC(N)=O)CC2)on1`: the cytotoxicity at 10 µM is -4.97%. As for `COCc1nc2ncc3c(=O)n(-c4cccc(OC)c4)ccc3n2n1`, the cytotoxicity at 10 µM is 8.99%. As for `Cc1occc1C(=O)NCc1cccnc1N(C)C`, the cytotoxicity at 10 µM is -5.89%. For `COCC(=O)N1CCC2(CC1)CN(c1ncccn1)CCO2`, the cytotoxicity at 10 µM was -67.3%. In the case of `Fc1cccc(CN2CCC(c3n[nH]c4ncccc34)CC2)c1F`, the cytotoxicity at 10 µM was -2.86%. As to `Cc1n[nH]c2c1C(c1ccc3c(c1)OCO3)SCC(=O)N2` (stereo not given), the cytotoxicity at 10 µM amounted to 3.46%. Turning to `Cc1ccc(CC(=O)N2CCCCC2Cn2cccn2)cn1` (stereo not given), the cytotoxicity at 10 µM was -130%. `COCc1cc(O)nc(C2CCCN(Cc3cc(OC)ccc3F)C2)n1` (stereo not given): the cytotoxicity at 10 µM turned out to be 4.42%. Consider `CC(C)CCOc1ccc(C(C)NC(=O)CSCC(N)=O)cc1` (stereo not given), for which the cytotoxicity at 10 µM is 10.5%.

On to `NC(=O)CN(CC(=O)NCCc1c(F)cccc1F)C1CCCC1`, for which the cytotoxicity at 10 µM is -8.02%. For `Cc1cnn(CC2CN(Cc3nc(-c4ccoc4)no3)CCO2)c1` (stereo not given), the cytotoxicity at 10 µM is -9.63%. For `Cc1nc(NCC(O)CN2CCCCCC2)c2c(C)nn(C)c2n1` (stereo not given), the cytotoxicity at 10 µM was -2.86%. `Cc1ccc(CN(Cc2[nH]cnc2C)C2CC(C)(C)NC(C)(C)C2)o1`: the cytotoxicity at 10 µM is -3.3%.

As to `CNc1cc(C)nc(N2CCN(Cc3ccccc3)CC(O)C2)n1` (stereo not given), the cytotoxicity at 10 µM is -4.21%. In the case of `Cc1noc(C(C)N2CCN(Cc3nc(C)c(C)o3)CC2)n1` (stereo not given), the cytotoxicity at 10 µM was found to be 0.397%.

With `CC(C)c1n[nH]c(C2CN(C(=O)c3cccc4cn[nH]c34)CCO2)n1` (stereo not given), the cytotoxicity at 10 µM was -5.31%.

Regarding `COC[C@@H]1CCCN1C(=O)c1cc(-c2cccc(OC)c2)n[nH]1`, the cytotoxicity at 10 µM was determined as 6.6%. In the case of `CCN(CC)C(=O)Cn1ccc2cc(NC(=O)C3CC3)ccc21`, the cytotoxicity at 10 µM is -3.87%. For `CC(CN1CCOC1=O)NC(=O)c1cccc2cc[nH]c12` (stereo not given) the value was 6.2%. For the compound `c1cncc(OC[C@@H]2CCC[C@@]23CNCCO3)c1`, the cytotoxicity at 10 µM was found to be 10.5%.

As for `COCCN1CCC2(CC1)CC(NC(=O)C1CC1)c1ccccc1O2` (stereo not given), the cytotoxicity at 10 µM was 1.67%.

As for `O=c1ccc2c([nH]1)CCC(NCc1ccc(F)cc1)C2` (stereo not given), the cytotoxicity at 10 µM was -1.87%. As for `O=C(O)c1c(-c2cccnc2)ncc2c1CCN(Cc1ccccn1)C2`, the cytotoxicity at 10 µM is -1.43%.

With `COCc1cccc(C(=O)N2CCCC2)c1`, the cytotoxicity at 10 µM is -1.7%. Regarding `O=S(=O)(C1CC1)N1CCC[C@]2(C[C@@H](Oc3ccccn3)CO2)C1`, the cytotoxicity at 10 µM is -144%. Regarding `O=C1NC2(Nc3ncccc31)C(=O)Nc1c2ccc(Cl)c1F` (stereo not given), the cytotoxicity at 10 µM worked out at 9.06%. Take `O=C(Cc1cccs1)N1CCCC(CNS(=O)(=O)Cc2ccccc2)C1` (stereo not given): the cytotoxicity at 10 µM was determined as 5.78%. Take `CNS(=O)(=O)c1cccc(C(C)NCc2ccc(F)c(F)c2)c1` (stereo not given): the cytotoxicity at 10 µM was found to be 16.2%. As for `Cn1cccc1C(=O)N1CCC(c2nnc(Cn3ccnc3)n2C)CC1`, the cytotoxicity at 10 µM is -114%.

`CCN(CC)C(CNS(=O)(=O)NCc1ccccc1)c1ccco1` (stereo not given): the cytotoxicity at 10 µM was found to be 1.53%. With `COc1ccc(C(=O)N2CCOC(Cc3cccc(C(F)(F)F)c3)C2)o1` (stereo not given), the cytotoxicity at 10 µM is -0.869%. `CCOC(=O)c1cc(C(C)(O)CCC=C(C)C)on1` (stereo not given): the cytotoxicity at 10 µM turned out to be 2.3%.

Take `O=C(CCc1ccncc1)N1CCCC(N2CCNC2=O)C1` (stereo not given): the cytotoxicity at 10 µM amounted to 2.71%. As for `CCc1ccc(C(=O)N2CCN(CC(O)CC)CC2)o1` (stereo not given), the cytotoxicity at 10 µM is -17.6%. Next, `CN(C)c1ncccc1CNS(=O)(=O)c1ccccc1F`: -4.81%. As to `CN1CC2(CCN(C(=O)c3[nH]cnc3-c3ccccc3)C2)OC1=O` (stereo not given), the cytotoxicity at 10 µM is 4.43%. On to `COCc1nc(C(=O)N2CCCC(n3nc(C)nc3C)C2)cs1` (stereo not given), for which the cytotoxicity at 10 µM is -24.1%.
